Results as given in ChEMBL document CHEMBL3044849, “Synthesis and insecticidal activities of novel N-sulfenyl-N'-tert-butyl-N,N'-diacylhydrazines. 1. N-alkoxysulfenate derivatives” (2007).
Values after ≈ are worked out from the molar mass of the structure shown.

Columns and labels:
Type in all cases: functional
Mythimna separata [1] = assay: Stomach toxicity against fourth-instar larval stage of Mythimna separata (Oriental armyworm) in compound-pretreated corn leaves assessed as mortality at 10 mg/kg at 25+/-1 degC measured after 4 days
Mythimna separata [2] = assay: Stomach toxicity against fourth-instar larval stage of Mythimna separata (Oriental armyworm) in compound-pretreated corn leaves assessed as mortality at 25 mg/kg at 25+/-1 degC measured after 4 days
Mythimna separata [3] = assay: Stomach toxicity against fourth-instar larval stage of Mythimna separata (Oriental armyworm) in compound-pretreated corn leaves assessed as mortality at 50 mg/kg at 25+/-1 degC measured after 4 days
Mythimna separata [4] = assay: Toxic ratio of RH-5992 LD90 to compound LD90 for fourth-instar larval stage of Mythimna separata (Oriental armyworm) measured after 96 hr
Outline: (§1)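 Oriental armyworm fourth-instar larvae each received 0.306 µL of acetone dilution at varying concentrations on the thoracic tergite via platinum loop. Acetone-only control. Larvae were returned to rearing conditions at 25 ± 1 °C and mortality was scored 96 h after treatment. LD50 and LD90 were derived from triplicate treatments; ratios use reference over test values.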

Mythimna separata [5] = assay: Stomach toxicity against fourth-instar larval stage of Mythimna separata (Oriental armyworm) in compound-pretreated corn leaves assessed as mortality at 5 mg/kg at 25+/-1 degC measured after 4 days
Mythimna separata [6] = assay: Contact toxicity against fourth-instar larval stage of Mythimna separata (Oriental armyworm) assessed as mortality at 25 +/-1 degC applied topically on the thoracic tergite measured per larva after 96 hr; outline: as §1
Helicoverpa armigera = assay: Contact toxicity against fourth-instar larval stage of Helicoverpa armigeraassessed as mortality at 25 +/-1 degC applied topically on the thoracic tergite measured per gm of larva after 48 hr
Outline: (§2)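 Fourth-instar larvae of tobacco cutworm, Asian corn borer and cotton bollworm were used. Compounds in acetone at five to seven concentrations; 1 µL applied to the thoracic tergite by automatic microapplicator. Acetone-only control. Usually 40 insects per dose, four replicates, kept under rearing conditions at 25 ± 1 °C. Mortality at 48 h gave LD50; ratios use reference LD50 over test LD50.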

Spodoptera exigua [7] = assay: Toxic ratio of RH-5992 LC90 to compound LC90 for third-instar larval stage of Spodoptera exigua measured after 3 days by leaf-dip method
Mythimna separata [8] = assay: Stomach toxicity against fourth-instar larval stage of Mythimna separata (Oriental armyworm) in compound-pretreated corn leaves assessed as mortality at 2.5 mg/kg at 25+/-1 degC measured after 4 days
Spodoptera exigua [9] = assay: Toxic ratio of RH-5992 LC50 to compound LC50 for third-instar larval stage of Spodoptera exigua measured after 3 days by leaf-dip method
Spodoptera exigua [10] = assay: Stomach toxicity against third-instar larval stage of Spodoptera exigua in cabbage leaves assessed as mortality at 25 +/-1 degC treated for 3 secs before larval infestation measured after 3 days by leaf-dip method; conditions: for LC50: Spodoptera exigua, Instar larval stage, 72 h
Outline: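 Leaf-dip assay: fresh cabbage leaf discs (5 cm × 3 cm) were dipped 3 s in test solution and air-dried, then placed singly in boxes with five third-instar beet armyworm larvae per disc. Water- and acetone-treated leaves served as controls. Held at 25 ± 1 °C; percentage mortality was read 3 days after treatment, in triplicate.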

Mythimna separata [11] = assay: Toxic ratio of RH-5992 LD50 to compound LD50 for fourth-instar larval stage of Mythimna separata (Oriental armyworm) measured after 96 hr; outline: as §1
Spodoptera litura = assay: Contact toxicity against fourth-instar larval stage of Spodoptera litura assessed as mortality at 25 +/-1 degC applied topically on the thoracic tergite measured per gm of larva after 48 hr; outline: as §2
Ostrinia furnacalis = assay: Contact toxicity against fourth-instar larval stage of Ostrinia furnacalis (Asian corn borer) assessed as mortality at 25 +/-1 degC applied topically on the thoracic tergite measured per gm of larva after 48 hr; outline: as §2
Mythimna separata [12] = assay: Stomach toxicity against fourth-instar larval stage of Mythimna separata (Oriental armyworm) in compound-pretreated corn leaves assessed as mortality at 100 mg/kg at 25+/-1 degC measured after 4 days

SMILES | mortality at 10 mg/kg (Mythimna separata [1]) [%] | mortality at 25 mg/kg (Mythimna separata [2]) [%] | mortality at 50 mg/kg (Mythimna separata [3]) [%] | mortality at 5 mg/kg (Mythimna separata [5]) [%] | mortality at 2.5 mg/kg (Mythimna separata [8]) [%] | also measured
COSN(C(=O)c1ccccc1)N(C(=O)c1ccccc1)C(C)(C)C | 0 | 100 | 100 | – | – | –
CCc1ccc(C(=O)N(SOC)N(C(=O)c2cc(C)cc(C)c2)C(C)(C)C)cc1 | 100 | 100 | – | 100 | 100 | Ratio (Mythimna separata [4]): 154; LD50 (Mythimna separata [6]): 0.0195 µg; LD90 (Mythimna separata [6]): 0.0479 µg; LD50 (Helicoverpa armigera): 73.907 µg; Ratio (Spodoptera exigua [7]): 5.1; RatioLC50 (Spodoptera exigua [9]): 3.4; LC90 (Spodoptera exigua [10]): 524.29 µg/mL (≈ 1260 µM); LC50 (Spodoptera exigua [10]): 24.4 µg/mL (≈ 58.7 µM); Ratio (Mythimna separata [11]): 141; LD50 (Spodoptera litura): 16.061 µg; LD50 (Ostrinia furnacalis): 44.961 µg
CCOSN(C(=O)c1ccc(CC)cc1)N(C(=O)c1cc(C)cc(C)c1)C(C)(C)C | 100 | 100 | 100 | 100 | 70 | –
CCCOSN(C(=O)c1ccc(CC)cc1)N(C(=O)c1cc(C)cc(C)c1)C(C)(C)C | 100 | 100 | 100 | 90 | 80 | –
CCc1ccc(C(=O)N(SOC(C)C)N(C(=O)c2cc(C)cc(C)c2)C(C)(C)C)cc1 | 100 | 100 | 100 | 100 | 50 | –
CCCCOSN(C(=O)c1ccc(CC)cc1)N(C(=O)c1cc(C)cc(C)c1)C(C)(C)C | 100 | 100 | 100 | 100 | 90 | –
CCc1ccc(C(=O)N(SOCC(C)C)N(C(=O)c2cc(C)cc(C)c2)C(C)(C)C)cc1 | – | – | – | 100 | 80 | –
CCc1ccc(C(=O)N(SOC(C)(C)C)N(C(=O)c2cc(C)cc(C)c2)C(C)(C)C)cc1 | 100 | 100 | 100 | 70 | 60 | –
CCCCCOSN(C(=O)c1ccc(CC)cc1)N(C(=O)c1cc(C)cc(C)c1)C(C)(C)C | – | – | – | 100 | 100 | –
CCc1ccc(C(=O)N(SOC(C)(C)CC)N(C(=O)c2cc(C)cc(C)c2)C(C)(C)C)cc1 | – | – | – | 80 | 70 | –
CCc1ccc(C(=O)N(SOCc2ccccc2)N(C(=O)c2cc(C)cc(C)c2)C(C)(C)C)cc1 | – | – | – | 90 | 70 | –
CCc1ccc(C(=O)N(SOCCc2ccccc2)N(C(=O)c2cc(C)cc(C)c2)C(C)(C)C)cc1 | – | – | – | 90 | 50 | –
CCc1ccc(C(=O)N(SOCCF)N(C(=O)c2cc(C)cc(C)c2)C(C)(C)C)cc1 | – | – | – | 100 | 70 | –
CCc1ccc(C(=O)N(SOCC(F)(F)F)N(C(=O)c2cc(C)cc(C)c2)C(C)(C)C)cc1 | – | – | – | 100 | 90 | –
CCc1ccc(C(=O)N(SOCCOC)N(C(=O)c2cc(C)cc(C)c2)C(C)(C)C)cc1 | – | – | – | 90 | 70 | –
CCOCCOSN(C(=O)c1ccc(CC)cc1)N(C(=O)c1cc(C)cc(C)c1)C(C)(C)C | – | – | – | 100 | 90 | –
COSN(C(=O)c1ccc2c(c1C)OC(C)C2)N(C(=O)c1cc(C)cc(C)c1)C(C)(C)C (stereo not drawn) | – | – | – | – | 80 | –
CCOSN(C(=O)c1ccccc1)N(C(=O)c1ccccc1)C(C)(C)C | – | 0 | 85 | – | – | mortality at 100 mg/kg (Mythimna separata [12]): 100%
CCCOSN(C(=O)c1ccccc1)N(C(=O)c1ccccc1)C(C)(C)C | 10 | 50 | 90 | – | – | –
CC(C)OSN(C(=O)c1ccccc1)N(C(=O)c1ccccc1)C(C)(C)C | 10 | 100 | 100 | – | – | –
CC(C)(C)OSN(C(=O)c1ccccc1)N(C(=O)c1ccccc1)C(C)(C)C | 10 | 100 | 100 | – | – | –
Cc1cc(C)cc(C(=O)N(NC(=O)c2ccc3c(c2C)OC(C)C3)C(C)(C)C)c1 (stereo not drawn) [FUXIAN] | – | – | – | 100 | 90 | –
CC(C)(C)N(NC(=O)c1ccccc1)C(=O)c1ccccc1 [RH-5849] | 0 | 70 | 100 | – | – | –
CCc1ccc(C(=O)NN(C(=O)c2cc(C)cc(C)c2)C(C)(C)C)cc1 [TEBUFENOZIDE] | 100 | – | – | 95 | 55 | Ratio (Mythimna separata [4]): 100; LD50 (Mythimna separata [6]): 0.0275 µg; LD90 (Mythimna separata [6]): 0.0739 µg; LD50 (Helicoverpa armigera): 1311.9 µg; Ratio (Spodoptera exigua [7]): 1; RatioLC50 (Spodoptera exigua [9]): 1; LC90 (Spodoptera exigua [10]): 2648.6 µg/mL (≈ 7510 µM); LC50 (Spodoptera exigua [10]): 83.4 µg/mL (≈ 237 µM); Ratio (Mythimna separata [11]): 100; LD50 (Spodoptera litura): 527.12 µg; LD50 (Ostrinia furnacalis): 59.414 µg
